Paper PMC7564327 (Acta Pharmaceutica Sinica. B, 2020)

How the values were obtained:
hOATP1B1 [1] = biological target: T1, hOATP1B1 (Homo sapiens, UniProt Q9Y6L6); test: Cellular uptake and kinetics in HEK293-hOATP1B1 vs Mock cells; type: in vitro ADME; details: 100 μmol/L
T1 sequence (Q9Y6L6 1-691): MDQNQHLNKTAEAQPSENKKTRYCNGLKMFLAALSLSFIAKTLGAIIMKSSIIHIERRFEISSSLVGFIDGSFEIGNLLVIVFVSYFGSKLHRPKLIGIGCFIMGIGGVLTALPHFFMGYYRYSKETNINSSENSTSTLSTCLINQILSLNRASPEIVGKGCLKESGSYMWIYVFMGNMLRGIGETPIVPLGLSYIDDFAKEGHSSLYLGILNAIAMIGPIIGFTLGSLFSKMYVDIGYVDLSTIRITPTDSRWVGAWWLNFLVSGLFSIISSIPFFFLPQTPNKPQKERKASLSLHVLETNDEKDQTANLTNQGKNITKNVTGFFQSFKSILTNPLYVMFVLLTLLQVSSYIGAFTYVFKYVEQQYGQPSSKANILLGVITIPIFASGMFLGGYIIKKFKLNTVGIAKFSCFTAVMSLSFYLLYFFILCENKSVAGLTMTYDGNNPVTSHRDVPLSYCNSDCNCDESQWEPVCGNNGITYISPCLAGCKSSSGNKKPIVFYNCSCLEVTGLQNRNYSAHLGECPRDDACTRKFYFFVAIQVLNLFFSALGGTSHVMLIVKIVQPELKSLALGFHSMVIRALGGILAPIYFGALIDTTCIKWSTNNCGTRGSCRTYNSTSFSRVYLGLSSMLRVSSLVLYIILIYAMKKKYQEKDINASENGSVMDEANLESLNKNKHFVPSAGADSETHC

hOAT1 = biological target: T2, hOAT1 (Homo sapiens, UniProt Q4U2R8); test: Cellular uptake in MDCK-hOAT1 vs Mock cells; type: in vitro ADME; details: 100 μmol/L, substrate if >2-fold of wild type
T2 sequence (Q4U2R8 1-563): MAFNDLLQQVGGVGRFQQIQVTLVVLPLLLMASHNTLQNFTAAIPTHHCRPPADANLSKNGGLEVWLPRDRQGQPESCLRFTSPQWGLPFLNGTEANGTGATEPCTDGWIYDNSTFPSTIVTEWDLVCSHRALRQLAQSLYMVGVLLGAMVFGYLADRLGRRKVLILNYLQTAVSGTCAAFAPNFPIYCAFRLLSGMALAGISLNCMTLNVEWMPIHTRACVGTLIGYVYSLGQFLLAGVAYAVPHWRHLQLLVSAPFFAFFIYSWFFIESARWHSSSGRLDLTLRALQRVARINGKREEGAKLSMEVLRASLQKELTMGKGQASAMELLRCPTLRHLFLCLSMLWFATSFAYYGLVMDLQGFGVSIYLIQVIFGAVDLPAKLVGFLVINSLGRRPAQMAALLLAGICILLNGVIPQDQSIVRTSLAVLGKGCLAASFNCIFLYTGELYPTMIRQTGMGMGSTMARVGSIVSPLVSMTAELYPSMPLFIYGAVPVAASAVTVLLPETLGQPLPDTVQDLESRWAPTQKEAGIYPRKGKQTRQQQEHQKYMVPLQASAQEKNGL
Summary of the method: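 Transfected cells and matching Mock cells were seeded at 2 × 10⁵ cells/mL and grown 2 days. After a DPBS (pH 7.4) wash and 10 min preincubation at 37 °C, cells took up 100 μmol/L test compound for 2–5 min at 37 °C. Uptake was stopped with three ice-cold DPBS washes, followed by methanol extraction and HPLC–MS. Values were normalised to BCA protein and compared with Mock.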

hOATP1B1 [2] = biological target: T1, hOATP1B1; test: Inhibition of 3H-ES uptake in HEK293-hOATP1B1 cells; type: in vitro ADME; details: 100 μmol/L IPT, ISP; 100 μg/mL AD extract; substrate 3H-ES
Summary of the method: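 HEK293 cells stably overexpressing the human transporter, grown in DMEM with 10% FBS and penicillin/streptomycin at 5% CO₂, then seeded in 24-well plates and used at confluence. Cells incubated at 37 °C for 2 min with 50 nmol/L ³H-estrone sulfate, with or without test compound or extract; final DMSO below 0.5%. Stopped by three cold DPBS washes, lysed in 0.1 mol/L NaOH, and counted by liquid scintillation (DPM).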

hOATP2B1 = biological target: T3, hOATP2B1 (Homo sapiens, UniProt O94956); test: Inhibition of 3H-ES uptake in HEK293-hOATP2B1 cells; type: in vitro ADME; details: 100 μmol/L IPT, ISP; substrate 3H-ES
T3 sequence (O94956 1-709): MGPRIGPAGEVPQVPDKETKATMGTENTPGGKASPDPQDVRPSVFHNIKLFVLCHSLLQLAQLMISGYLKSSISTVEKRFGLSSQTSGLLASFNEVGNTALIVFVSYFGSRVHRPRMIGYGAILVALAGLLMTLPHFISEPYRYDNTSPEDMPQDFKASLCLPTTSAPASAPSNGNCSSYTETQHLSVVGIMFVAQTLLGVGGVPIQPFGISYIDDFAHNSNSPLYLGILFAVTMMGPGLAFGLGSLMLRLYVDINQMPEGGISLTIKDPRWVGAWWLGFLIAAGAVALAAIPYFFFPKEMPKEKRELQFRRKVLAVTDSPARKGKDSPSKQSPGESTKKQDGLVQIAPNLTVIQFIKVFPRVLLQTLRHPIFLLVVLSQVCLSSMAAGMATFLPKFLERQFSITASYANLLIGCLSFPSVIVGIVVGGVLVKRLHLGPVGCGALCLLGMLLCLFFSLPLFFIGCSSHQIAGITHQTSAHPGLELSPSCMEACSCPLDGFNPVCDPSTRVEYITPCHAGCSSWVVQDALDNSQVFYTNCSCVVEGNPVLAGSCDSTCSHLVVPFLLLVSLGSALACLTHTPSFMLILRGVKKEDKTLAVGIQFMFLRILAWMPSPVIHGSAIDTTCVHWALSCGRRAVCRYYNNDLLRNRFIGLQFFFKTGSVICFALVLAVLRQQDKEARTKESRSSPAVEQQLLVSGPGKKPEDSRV
Summary of the method: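 Test compounds were made as DMSO stocks (20 mmol/L, or 10 mg/mL for extract) and diluted in PBS to a final DMSO below 0.5%. Cells were exposed at 37 °C to probe plus or minus test compound. The probe was 5 μmol/L ¹⁴C-PAH for 5 min (hOAT1) or 50 nmol/L ³H-estrone sulfate for 2 min (hOAT3, hOATP2B1). Screens used 100 μmol/L (extract 100 mg/L); IC50 came from varied concentrations. Cells were then given three cold DPBS washes, lysed in 0.1 mol/L NaOH and read by scintillation counting. Data are mean ± SD, n = 3.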

[3] = Tissue distribution of TDE in mice; details: oral 20 mg/kg TDE with 20 mg/kg IPT, 20 mg/kg ISP or 200 mg/kg AD extract, 1, 2 and 4 h; for accumulation of TDE in kidney vs TDE alone / accumulation of TDE in liver vs TDE alone: P < 0.05
mOatp1b2 = test: qRT-PCR of mOatp1b2 mRNA in liver of treated mice; type: in vivo; details: mice given 20 mg/kg TDE with 20 mg/kg IPT, ISP or 200 mg/kg AD extract, 4 h

Compound	accumulation in hOATP1B1-overexpressed cell lines compared to wild type (hOATP1B1 [1])	accumulation in MDCK-hOAT1, fold higher than in MDCK-Mock (hOAT1)	inhibition to hOATP1B1 (hOATP1B1 [2])	inhibition to hOATP2B1 (hOATP2B1)	concentration of TDE in blood vs TDE alone [3]	concentration of TDE in brain vs TDE alone [3]	accumulation of TDE in kidney vs TDE alone [3]	accumulation of TDE in liver vs TDE alone [3]	mRNA level of mOatp1b2 decreased to, compared to TDE alone (mOatp1b2)
CC(C)=CCOc1c2occc2cc2ccc(=O)oc12 [IPT, imperatorin]	could largely accumulate	~4.92 fold	weak or no inhibition	weak or no inhibition	significantly enhanced	significantly enhanced	significantly decreased	significantly decreased	61%
CC(C)=CCOc1c2ccoc2cc2oc(=O)ccc12 [ISP, isoimperatorin]	could largely accumulate	~3.40 fold	weak or no inhibition	weak or no inhibition	significantly enhanced	significantly enhanced	significantly decreased	significantly decreased	50%
